Assay outcomes: PubChem, Sanford-Burnham Center for Chemical Genomics
Hits are enriched below; roughly 2.5% of the tested compounds scored in any of these assays.
FLuc inh counter: Photinus pyralis luciferase inhibition counter-screen. ATPLite firefly luciferase biochemical luminescence, 10 min. 1.5% of 200,000 active. P08659. inhibition, % at 10 µM;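 active = inhibition above about 50% when tested at 10 µM, limit read from the data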
Diaphorase inh: diaphorase inhibition or chemical oxidation counter-screen. diaphorase resazurin-to-resorufin fluorescence, NADH, 16 min; bacterial (C. kluyveri) enzyme, not human. inhibition, % at 20 µM. 0.69% of 190,000 active. AID 1217;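 active = primary screen inhibition at 20 µM above a set limit, cut at about 50% in these data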;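 note: plate controls were DMSO with full reaction for no effect and wells lacking NADH for full effect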
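controls = No-NADH positive control and DMSO neutral control | system = Clostridium kluyveri diaphorase enzyme | timing = reaction incubation of 16 min at room temperature | signal = resorufin fluorescence 544/590 nm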
FLuc act counter: affects firefly luciferase, flagging false hits in luciferase stimulation screens | P08659 | ATPlite luciferase biochemical, luminescence, 10 min; 0 = ATP-free wells, 1 = DMSO control | activation factor at 10 µM | 200,000 tested, under 10 active;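 active = luciferase activation factor, scaled between plate controls, of at least 2 with compound at 10 µM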
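Material: Luciferase/luciferin reagent mix | Doses: Test compounds dosed from 2 mM stocks in 100% DMSO | Timing: 10 min incubation after luciferase reagent addition, room temperature | Measured by: Luminescence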
PMI act: activators of human phosphomannose isomerase; P34949; purified human PMI, coupled resazurin fluorescence, 20 min; stronger effect = higher value; 1 = vehicle control, 0 substrate-free wells; activation factor at 20 µM; 0.005% of 190,000 active; AID 1214;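 active = activation factor of 2 or more at 20 µM, relative to plate controls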
Target sequence (P34949 whole entry, looked up): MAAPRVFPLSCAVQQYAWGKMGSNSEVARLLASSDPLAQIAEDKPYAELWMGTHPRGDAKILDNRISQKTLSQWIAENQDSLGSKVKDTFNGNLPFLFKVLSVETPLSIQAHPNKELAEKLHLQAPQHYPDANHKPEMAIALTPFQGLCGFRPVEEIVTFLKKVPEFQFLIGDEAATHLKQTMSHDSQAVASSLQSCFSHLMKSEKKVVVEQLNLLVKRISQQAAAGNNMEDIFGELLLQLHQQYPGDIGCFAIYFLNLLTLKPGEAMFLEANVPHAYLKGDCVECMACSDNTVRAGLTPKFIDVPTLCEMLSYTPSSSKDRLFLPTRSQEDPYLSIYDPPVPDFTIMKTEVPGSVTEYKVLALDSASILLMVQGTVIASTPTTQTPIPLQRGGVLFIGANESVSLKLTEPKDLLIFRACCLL
Diaph act CS: activates diaphorase or chemically reduces, flagging diaphorase assay artifacts; Diaphorase/resazurin coupled assay, resorufin fluorescence, 16 min; stronger effect = higher value; 1 = vehicle wells, 0 = NADH-free wells; activation factor at 20 µM; 0.005% of 190,000 active; AID 1229;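 active = diaphorase activity raised at least twofold by the compound at 20 µM; inactive = activation factor below 2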
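Assay system: Purified diaphorase enzyme from Clostridium kluyveri | Amount: Enzyme 0.07 U/mL final | Dosing: Compound 20 µM once, DMSO 1% | Timing: 16 min reaction at room temperature | Detection: Fluorescence, excitation 544 nm and emission 590 nm | Evaluation: Higher resorufin formation from activation or reduction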
PMI act hi M6P: increases human PMI activity with near-saturating mannose 6-phosphate; P34949; coupled PMI enzyme assay, resazurin fluorescence, 20 min; stronger effect = higher value; 1 = untreated enzyme, 0 = substrate-free blank; activation factor at 20 µM; 0.34% of 190,000 active; AID 1216;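 active = activation factor of 2 or more at 20 µM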
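Test system: human phosphomannose isomerase with PGI, G6PDH, diaphorase coupling enzymes; amount: 15 ng/mL PMI; incubation: enzyme reaction with compound 20 min at room temperature; technique: resorufin fluorescence (Ex 544/Em 590 nm) from resazurin via diaphorase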
* hit, by the source's call; . = not tested or not shown.

SMILES	FLuc inh counter	Diaphorase inh	FLuc act counter	PMI act	Diaph act CS	PMI act hi M6P
Clc1cccc(-c2nnc(-c3ccccc3)o2)c1	72.6*	5.5	0.3	0.9	0.9	1
Fc1ccc(-n2c(-c3ccc4ccccc4n3)n[nH]c2=S)cc1	-11.2	.	1.1	.	.	.
Oc1cc2c(cc1C(c1ccc(Cl)c(Cl)c1)N1CCCC1)OCO2 (configuration not stated)	0.7	8.7	1	0.8	0.9	0.4
O=C1CC(N(Cc2cccs2)C(=O)Nc2ccccc2)C(=O)N1c1ccc(Cl)cc1 (configuration not stated)	-4.6	7.3	1	0.9	0.9	1
Cc1nc(-c2ccccc2)sc1-c1ccn[nH]1	69.7*	0.1	0.3	0.9	1	1
Cn1c(-c2ccc(Br)o2)nc2cc(Br)ccc21	63.7*	17.6	0.4	1.1	0.8	1.1
O=C(NC(=S)Nc1ccc2c(c1)C(=O)c1ccccc1C2=O)c1ccc(F)cc1	8.2	-9.3	0.9	1.3	1.1	1.3
O=C(c1cc2c(=O)n3ccccc3nc2s1)N1CCc2ccccc2C1	3.9	57.4*	1	1.3	0.4	1
N/C(=N\OC(=O)c1ccc(Cl)cc1)c1ccc(Cl)cc1	36.6	-5.6	0.6	1.1	1.1	1
Nn1cnnc1SCC(=O)N(C1CCCCC1)C1CCCCC1	-4.8	3.0	1	1	1	1
CCOC(=O)C(C(=O)NCc1cccc(OC)c1)c1ncc(C(F)(F)F)cc1Cl (configuration not stated)	-6.0	20.0	1.1	1	0.8	1
CCc1cc(C(=O)NNC(=S)Nc2cccc(C)c2)cs1	51.2*	0.8	0.5	1.1	1	1.1
O=C(O)c1ccc(N/N=C/c2ccc(-c3ccccc3)cc2)cc1	14.1	33.0	0.9	1.6	0.7	2.4*
O=C(Cn1c(=O)oc2ccccc21)N1CCOCC1	-9.0	-0.3	1.1	1.1	1	1
Cc1ccc2nc3sc(C(=O)N4CCOCC4)c(N)c3cc2c1	80.6*	14.7	0.2	1.5	0.9	2*
CCOC(=O)c1cc2c(=O)n3ccccc3nc2n(C(C)C)c1=NC(=O)c1ccncc1	-7.5	65.3*	1.1	1.4	0.3	2.2*
COc1ccc(/C=N/n2c(-c3cccs3)n[nH]c2=S)cc1	-3.2	64.3*	1	0.9	0.4	1
Cc1nc2cc(NC(=O)NC(C)(C)C)ccc2n1C	10.2	-0.3	0.9	1.1	1	1
O=C(NC(=S)Nc1cccc(NC(=O)c2ccc(Cl)cc2Cl)c1)c1cccs1	-0.2	12.8	1	1	0.9	1.1
COc1ccc(NC(=O)c2ccc(C)cc2)c(OC)c1	17.4	16.2	0.8	1	0.8	0.9
CCc1ccc2oc(-c3cc(N)cc(C)c3O)nc2c1	61.9*	3.9	0.4	0.9	1	1
N/C(=N\OC(=O)c1ccc(Cl)cc1Cl)c1ccccc1	94.9*	18.3	0.1	0.9	0.8	0.8
O=C(NC(=S)Nc1ncccn1)c1ccc(Cl)cc1Cl	64.2*	25.2	0.4	1.2	0.7	1.3
COc1cc2nc(=S)n3[nH]c(CCn4nc(C)cc4C)nc3c2cc1OC	-8.1	91.6*	1.1	0.8	0.1	0.8
CCOc1ccc(C(=O)Nc2ccccc2C(=O)O)cc1	92.6*	-14.3	0.1	1.2	1.1	1.2
SMILES	FLuc inh counter	Diaphorase inh	FLuc act counter	PMI act	Diaph act CS	PMI act hi M6P
Cc1ccc(Nc2nnc(SCC(=O)Nc3cccc(S(=O)(=O)NC4=NCCCCC4)c3)s2)cc1	47.3	22.2	0.5	0.7	0.8	0.9
COCCN(C(=O)CC1C(=O)NCCN1Cc1ccc(-c2ccccc2)cc1)C(C)C (configuration not stated)	-9.5	-2.0	1.1	1.2	1	1
O=C(NCCO)c1cc2ccccc2cc1O	-2.8	52.5*	1	0.4	0.5	0.5
c1cncc(-c2nc3ccccc3o2)c1	2.7	-4.4	1	1	1	1
COc1ccccc1-n1c(C)nc2cc(C(=O)NCCN3CCOCC3)ccc21	-3.2	4.6	1	1	1	1
Cc1c(NC(=O)c2cc(-n3cnnc3)ccc2Cl)cccc1-c1nc2ccccc2s1	79.1*	5.2	0.2	0.9	0.9	1
O=c1cc(-c2ccc(O)c(O)c2)oc2cc(O)c(C3OC(CO)C(O)C(O)C3O)c(O)c12 (configuration not stated)	-12.0	59.6*	1.1	0.5	0.4	0.9
CC(=O)C1=C(c2ccc(Br)cc2)C(=O)c2ccccc2C1=O	-7.6	61.9*	1.1	0.2	0.4	0.2
Nc1[nH]n2c(=O)cc(-c3ccccc3)nc2c1N=Nc1ccc(S(N)(=O)=O)cc1	24.0	89.7*	0.8	0.9	0.1	1
Cn1c(-c2ccc(Br)o2)nc2ccccc21	82.7*	-1.8	0.2	1.3	1	1.2
Cc1nnc2n(Cc3ccccc3)c(=O)c3c4c(sc3n12)CN(Cc1ccccc1)CC4	-4.9	24.6	1	0.9	0.8	0.9
O=C(Nc1nc2c(s1)CCCC2)c1ccc2ncsc2c1	59.0*	21.2	0.4	0.9	0.8	0.9
COc1ccc(C(=O)OCCOc2ccccc2C(C)=O)c(O)c1	-2.2	8.8	1	1.1	0.9	1.1
N/C(=N\OC(=O)c1ccccc1Cl)c1ccccc1	93.6*	15.7	0.1	0.9	0.8	0.9
NS(=O)(=O)c1ccc(CNC(=O)Cc2c(F)cccc2Cl)cc1	-0.3	-7.0	1	1.1	1.1	1.1
COc1cccc(NC(=O)Nc2ccc3c(c2)nc(C)n3C)c1	91.9*	-6.7	0.1	1	1.1	1
CCOC(=O)c1ccc(N2C(=O)CC(N3CCC(Nc4ccc(F)cc4)CC3)C2=O)cc1 (configuration not stated)	-3.5	7.7	1	0.9	0.9	0.9
O=C1NCCN(Cc2ccoc2)C1CC(=O)N(Cc1ccccc1)CC1CCC1 (configuration not stated)	-3.7	24.8	1	0.9	0.8	0.8
Nc1ccccc1NC(=O)c1ccccc1	-3.6	13.7	1	0.9	0.9	0.9
COc1cccc(NC(=O)Nc2nccc(C)n2)c1	82.0*	4.1	0.2	0.9	1	1
C[C@@H]1O[C@@H](OC[C@H]2O[C@@H](Oc3c(-c4ccc(O)c(O)c4)oc4cc(O)cc(O)c4c3=O)[C@H](O)[C@@H](O)[C@@H]2O)[C@H](O)[C@H](O)[C@H]1O	1.0	71.1*	1	0.5	0.3	0.8
CC(=O)c1ccc(-c2nc3ccccc3n2C)o1	25.4	9.5	0.7	1	0.9	1.1
